Like-named read-outs stand apart in the source and are kept apart here.
Columns and labels:
[1] = system: human cerebellum TSPO, LAB genotype; details: cited from earlier work
[2] = molecular target: T1, human cerebellum TSPO, LAB genotype (Homo sapiens, UniProt P30536); details: read-out: LAB Ki; cited from earlier work
[3] = molecular target: T2, human cerebellum TSPO, HAB genotype (Homo sapiens, UniProt P30536); details: cited from earlier work
TSPO in rat kidney [4] = molecular target: T3, TSPO in rat kidney (Rattus norvegicus, UniProt P16257); details: cited from earlier work
[5] = cited from earlier work
Measurement of logD = type: physicochemical; details: for logD7.4: n-octanol / sodium phosphate buffer pH 7.4, RT, n = 6; for logD: n-octanol/sodium phosphate buffer, pH 7.4
Summary of the method: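 Shake-flask partition of each radiolabelled test compound between 1-octanol and sodium phosphate buffer (pH 7.4) at room temperature; logD taken from the distribution coefficient of radioactivity between the two phases.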

[6] = system: human cerebellum TSPO, LAB genotype; assay: [3H]PK11195 binding assay, human cerebellum homogenates, LAB genotype; details: human cerebellum genotype sensitivity in vitro
[7] = molecular target: T1, human cerebellum TSPO, LAB genotype; assay: as above
[8] = molecular target: T2, human cerebellum TSPO, HAB genotype; assay: [3H]PK11195 binding assay, human cerebellum homogenates, HAB genotype; details: for lipE HAB: lipE = pKi – logD
TSPO in rat kidney [9] = molecular target: T3, TSPO in rat kidney; assay: [3H]PK11195 displacement binding, rat kidney membranes; details: for lipE rat kidney: lipE = pKi – logD
[10] = molecular target: TSPO in human U87MG cells (Homo sapiens, UniProt P30536); assay: [3H]PK11195 displacement binding, human U87MG cell membranes; details: for lipE human U87MG: lipE = pKi – logD
TSPO in the mouse brain = TSPO in the mouse brain (Mus musculus, UniProt P50637); assay: PET imaging of radioligands in mouse brain, baseline and PK11195 preblock; type: in vivo
[11] = lipE = pKi – logD, data from ref 27
[12] = read-out: LAB Ki, human cerebellum, three LAB subjects, 1 h at 37 °C
[13] = read-out: HAB Ki, human cerebellum, three HAB subjects, 1 h at 37 °C
[14] = read-out: rat kidney Ki, [3H]PK11195 1 nM, 90 min at 0 °C, n = 3
[15] = read-out: human U87MG Ki, [3H]PK11195 1 nM, 90 min at 0 °C, n = 3

T1 sequence (P30536 2-169): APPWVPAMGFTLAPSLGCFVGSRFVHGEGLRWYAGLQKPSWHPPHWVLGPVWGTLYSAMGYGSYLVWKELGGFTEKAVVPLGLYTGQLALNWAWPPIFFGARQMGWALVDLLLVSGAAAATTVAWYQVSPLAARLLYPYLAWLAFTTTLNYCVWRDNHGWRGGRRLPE
T2 sequence (P30536 whole entry): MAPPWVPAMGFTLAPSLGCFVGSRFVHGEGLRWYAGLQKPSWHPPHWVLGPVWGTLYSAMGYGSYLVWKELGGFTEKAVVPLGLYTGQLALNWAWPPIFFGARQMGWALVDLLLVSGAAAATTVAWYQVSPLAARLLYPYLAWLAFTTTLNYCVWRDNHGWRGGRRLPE
Sequence of TSPO in human U87MG cells (P30536 whole entry): as above

logD7.4 (Measurement of logD)	LAB to HAB Ki ratio [6]	Ki [7, 12] [nM]	lipE HAB [8]	Ki [8, 13] [nM]	lipE rat kidney (TSPO in rat kidney [9])	Ki (TSPO in rat kidney [9]; [14]) [nM]	lipE human U87MG [10]	Ki [10, 15] [nM]	logD (Measurement of logD)	Ki [7] [nM]	Ki [8] [nM]	Ki (TSPO in rat kidney [9]) [nM]	Ki [10] [nM]	SMILES	other results
–	–	–	–	–	–	–	–	–	–	–	–	–	–	CC[C@@H](C)N(C)C(=O)c1nc(-c2ccccc2Cl)c2ccccc2n1 [ER176, (R)-N-(sec-butyl)-4-(2-chlorophenyl)-N-methylquina-zoline-2-carboxamide]	LAB to HAB Ki ratio [1]: 1.28; Ki [2]: 1.89 nM; lipE HAB [3, 11]: 5.28; Ki ([3]; read-out: HAB Ki): 1.48 nM; lipE rat kidney (TSPO in rat kidney [4]; [11]): 4.96; Ki (TSPO in rat kidney [4]; read-out: rat kidney Ki): 3.1 ± 0.3 nM; logD7.4 [5]: 3.55 ± 0.02
3.01 ± 0.02	2.91	44.5 ± 34.4	4.81	15.3 ± 10.3	5.12	7.41 ± 0.82	5.14	7.03 ± 0.66	–	–	–	–	–	CC[C@@H](C)N(C)C(=O)c1nc(-c2ccc(F)cc2)c2ccccc2n1 [3c, (R)-(N-sec-Butyl)-4-(4-fluorophenyl)-N-methylquinazoline-2-carboxamide]	–
–	5.46	–	–	–	5.18	–	5.25	–	3.25 ± 0.03	37.1 ± 30.2	6.8 ± 8.1	3.74 ± 0.1	3.18 ± 0.17	CC[C@@H](C)N(C)C(=O)c1nc(-c2ccccc2C(F)(F)F)c2ccccc2n1 [3d, (R)-N-(sec-Butyl)-N-methyl-4-(2-(trifluoromethyl)phenyl)-quinazoline-2-carboxamide]	–
–	0.8	–	4.37	–	4.43	–	4.69	–	3.93 ± 0.01	4 ± 5	5 ± 3.9	4.39 ± 0.14	2.42 ± 0.66	CC[C@@H](C)N(C)C(=O)c1nc(-c2ccc(C(F)(F)F)cc2)c2ccccc2n1 [3f, (R)-N-(sec-Butyl)-N-methyl-4-(4-(trifluoromethyl)phenyl)-quinazoline-2-carboxamide]	–
3.04 ± 0.03	2.78	25 ± 11.6	5.01	9 ± 9.5	5.34	4.19 ± 0.35	5.21	5.64 ± 0.66	–	–	–	–	–	CC[C@@H](C)N(C)C(=O)c1nc(-c2ccccc2F)c2ccccc2n1 [3a, (R)-(N-sec-Butyl)-4-(2-fluorophenyl)-N-methylquinazoline-2-carboxamide]	–
3.97 ± 0.02	–	–	–	–	–	–	–	–	–	–	–	–	–	CCC(C)N(C)C(=O)c1cc2ccccc2c(-c2ccccc2Cl)n1 (stereo not shown) [PK11195, reference compound]	–
3.09 ± 0.01	2.74	24.9 ± 12.7	4.95	9.1 ± 8.1	5.20	5.17 ± 0.63	5.20	5.09 ± 0.65	–	–	–	–	–	CC[C@@H](C)N(C)C(=O)c1nc(-c2cccc(F)c2)c2ccccc2n1 [3b, (R)-(N-sec-Butyl)-4-(3-fluorophenyl)-N-methylquinazoline-2-carboxamide]	–
–	–	–	–	–	–	–	–	–	–	–	–	–	–	CC[C@@H](C)N([11CH3])C(=O)c1nc(-c2ccccc2Cl)c2ccccc2n1 [[^11C]ER176]	blocking effect of PK11195 on brain uptake (TSPO in the mouse brain; PK11195 5 mg/kg i.v. preblock, baseline vs preblock, 80–100 min): 72%; peak radioactivity uptake in the brain (TSPO in the mouse brain; mouse whole brain, baseline, i.v. injection): around 1.0 SUV; estimated brain TSPO occupancy at baseline (TSPO in the mouse brain; occupancy by carrier, estimated from brain concentration and molar activity): 2.6%
–	1.98	–	4.02	–	5.14	–	5.21	–	3.71 ± 0.03	36.9 ± 38.5	18.6 ± 15.7	1.44 ± 0.21	1.19 ± 0.17	CC[C@@H](C)N(C)C(=O)c1nc(-c2cccc(C(F)(F)F)c2)c2ccccc2n1 [3e, (R)-N-(sec-Butyl)-N-methyl-4-(3-(trifluoromethyl)phenyl)-quinazoline-2-carboxamide]	–

From paper PMC8817670 (Journal of medicinal chemistry, 2021)
